pIC50: −log10 of the molar value. Calls of active or inactive are those of the source. The calls are words filed in the database; no cut-off is given here.
Target: T1, Bile acid receptor (Homo sapiens, UniProt Q96RI1)
T1 sequence (Q96RI1 whole entry): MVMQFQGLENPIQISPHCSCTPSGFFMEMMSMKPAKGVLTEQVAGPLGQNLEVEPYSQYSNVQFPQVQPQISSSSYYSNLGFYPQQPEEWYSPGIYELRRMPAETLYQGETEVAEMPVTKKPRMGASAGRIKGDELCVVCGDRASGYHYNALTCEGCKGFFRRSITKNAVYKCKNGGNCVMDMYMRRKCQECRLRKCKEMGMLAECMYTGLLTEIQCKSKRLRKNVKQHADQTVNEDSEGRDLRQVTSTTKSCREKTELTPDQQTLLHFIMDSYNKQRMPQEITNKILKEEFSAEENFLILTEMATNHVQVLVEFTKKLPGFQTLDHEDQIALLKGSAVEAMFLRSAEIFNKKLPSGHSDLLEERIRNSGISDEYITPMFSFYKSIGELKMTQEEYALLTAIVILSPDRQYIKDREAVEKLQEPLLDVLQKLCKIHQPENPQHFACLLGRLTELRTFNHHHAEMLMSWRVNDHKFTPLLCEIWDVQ
Assay: Antagonist activity at human GST-tagged FXR after 20 mins by TR-FRET assay
Settings: not given
`Cc1ccc(NC(=O)c2cnn(-c3ccccc3)c2C(F)(F)F)cc1S(=O)(=O)N1CCOCC1` gave a pIC50 of 6.00.
`Cc1cccc(-n2ncc(C(=O)Nc3cccc(S(=O)(=O)N4CCOCC4)c3)c2C)c1` gave a pIC50 of 5.18.
`Cc1ccc(NC(=O)c2c(C)nn(-c3ccccc3)c2C)cc1S(=O)(=O)N1CCOCC1` showed a pIC50 of 5.48.
With `O=C(Nc1ccc(F)c(S(=O)(=O)N2CCOCC2)c1)c1cnn(-c2ccccc2)c1` the pIC50 was 5.08.

Target: T2, Bile acid receptor (Homo sapiens) (UniProt Q96RI1)
T2 sequence (whole entry): T1 sequence (Q96RI1 whole entry)
Assay: Inhibition of GW4064-induced transactivation of FXR (unknown origin) expressed in HEK293T cells at 40 uM after 16 hrs by beta-lactamase reporter gene assay relative to control
Type: cell-based
Settings: HEK-293T
Work on `Cc1ccc(-c2nn(CCCCO)cc2C(=O)Nc2ccc(C)c(S(=O)(=O)N3CCOCC3)c2)cc1` yielded an inhibition of 97.6%.
`COc1cccc(Cn2cc(C(=O)Nc3ccc(C)c(S(=O)(=O)N4CCOCC4)c3)c(-c3ccc(C(F)(F)F)cc3)n2)c1` showed an inhibition of 97.6%.
Work on `COCCc1nn(Cc2cccc(OC)c2)cc1C(=O)Nc1ccc(C)c(S(=O)(=O)N2CCOCC2)c1` yielded an inhibition of 95.9%.
Compound `COCCc1nn(C(C)C)cc1C(=O)Nc1ccc(C)c(S(=O)(=O)N2CCOCC2)c1` has an inhibition of 62.5%.
Work on `Cc1ccc(NC(=O)c2cnn(-c3ccccc3)c2C(F)(F)F)cc1S(=O)(=O)N1CCOCC1` yielded an inhibition of 101%.
`Cc1cccc(-n2ncc(C(=O)Nc3cccc(S(=O)(=O)N4CCOCC4)c3)c2C)c1` showed an inhibition of 66.9%.
`Cc1ccc(NC(=O)c2c(C)nn(-c3ccccc3)c2C)cc1S(=O)(=O)N1CCOCC1` showed an inhibition of 99%.
With `O=C(Nc1ccc(F)c(S(=O)(=O)N2CCOCC2)c1)c1cnn(-c2ccccc2)c1` the inhibition was 80.3%.

Target: T1, Bile acid receptor
Assay: Inhibition of GW4064-induced transactivation of FXR (unknown origin) expressed in HEK293T cells after 16 hrs by beta-lactamase reporter gene assay
Type: cell-based, HEK-293T
Settings: not given
In the case of `Cc1ccc(NC(=O)c2cnn(-c3ccccc3)c2C(F)(F)F)cc1S(=O)(=O)N1CCOCC1`, the pIC50 was 4.93.
With `Cc1cccc(-n2ncc(C(=O)Nc3cccc(S(=O)(=O)N4CCOCC4)c3)c2C)c1` the pIC50 was 4.53.
Work on `Cc1ccc(NC(=O)c2c(C)nn(-c3ccccc3)c2C)cc1S(=O)(=O)N1CCOCC1` yielded a pIC50 of 4.93.
`O=C(Nc1ccc(F)c(S(=O)(=O)N2CCOCC2)c1)c1cnn(-c2ccccc2)c1` showed a pIC50 of 5.03.

Tested on: not listed separately
Assay: Cytotoxicity against HEK293T cells expressing FXR and beta-lactamase genes assessed as inhibition of cell viability at 40 uM after 16 hrs by CellTiter-Glo luminescent assay relative to control
Type: cell-based, HEK-293T
Settings: human, read-out: INH
Method in brief: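 Viability run alongside the agonist assay in the same GeneBLAzer FXR HEK 293T cells: 20,000 cells/well in phenol red-free DMEM with 2% charcoal/dextran-treated FBS, 0.5% DMSO, 16 h at 37°C. Cooled 20 min, then CellTiter-Glo added for 20 min in dark; luminescence read.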
Compound `Cc1ccc(-c2nn(CCCCO)cc2C(=O)Nc2ccc(C)c(S(=O)(=O)N3CCOCC3)c2)cc1` has a cytotoxicity at 16 h, 40 µM of 5.9%.
In the case of `COc1cccc(Cn2cc(C(=O)Nc3ccc(C)c(S(=O)(=O)N4CCOCC4)c3)c(-c3ccc(C(F)(F)F)cc3)n2)c1`, the cytotoxicity at 16 h, 40 µM was less than 5%.
Compound `COCCc1nn(Cc2cccc(OC)c2)cc1C(=O)Nc1ccc(C)c(S(=O)(=O)N2CCOCC2)c1` has a cytotoxicity at 16 h, 40 µM of less than 5%.
For `COCCc1nn(C(C)C)cc1C(=O)Nc1ccc(C)c(S(=O)(=O)N2CCOCC2)c1`, the cytotoxicity at 16 h, 40 µM was less than 5%.
With `Cc1ccc(NC(=O)c2cnn(-c3ccccc3)c2C(F)(F)F)cc1S(=O)(=O)N1CCOCC1` the cytotoxicity at 16 h, 40 µM was 51.3%.
In the case of `Cc1cccc(-n2ncc(C(=O)Nc3cccc(S(=O)(=O)N4CCOCC4)c3)c2C)c1`, the cytotoxicity at 16 h, 40 µM was less than 5%.
`Cc1ccc(NC(=O)c2c(C)nn(-c3ccccc3)c2C)cc1S(=O)(=O)N1CCOCC1` gave a cytotoxicity at 16 h, 40 µM of 47.4%.
`O=C(Nc1ccc(F)c(S(=O)(=O)N2CCOCC2)c1)c1cnn(-c2ccccc2)c1` gave a cytotoxicity at 16 h, 40 µM of 27.4%.

Target: T2, Bile acid receptor (Homo sapiens)
Assay: Antagonist activity at human GST-tagged FXR at 40 uM after 20 mins by TR-FRET assay relative to control
Settings: not given
With `COCCc1nn(C(C)C)cc1C(=O)Nc1ccc(C)c(S(=O)(=O)N2CCOCC2)c1` the inhibition was 98.2%.

Target: T2, Bile acid receptor (Homo sapiens)
Assay: Antagonist activity at human GST-tagged FXR at 164 nM after 20 mins by TR-FRET assay relative to control
Settings: not given
For `COc1cccc(Cn2cc(C(=O)Nc3ccc(C)c(S(=O)(=O)N4CCOCC4)c3)c(-c3ccc(C(F)(F)F)cc3)n2)c1`, the inhibition was 109%.

Target: T2, Bile acid receptor (Homo sapiens)
Assay: Antagonist activity at human GST-tagged FXR at 493 nM after 20 mins by TR-FRET assay relative to control
Settings: not given
`Cc1ccc(-c2nn(CCCCO)cc2C(=O)Nc2ccc(C)c(S(=O)(=O)N3CCOCC3)c2)cc1` showed an inhibition of 89.3%.

Target: T2, Bile acid receptor (Homo sapiens)
Assay: Antagonist activity at human GST-tagged FXR at 13.3 uM after 20 mins by TR-FRET assay relative to control
Settings: not given
With `COCCc1nn(Cc2cccc(OC)c2)cc1C(=O)Nc1ccc(C)c(S(=O)(=O)N2CCOCC2)c1` the inhibition was 114%.
With `Cc1ccc(NC(=O)c2cnn(-c3ccccc3)c2C(F)(F)F)cc1S(=O)(=O)N1CCOCC1` the inhibition was 99.8%.
In the case of `Cc1cccc(-n2ncc(C(=O)Nc3cccc(S(=O)(=O)N4CCOCC4)c3)c2C)c1`, the inhibition was 85.1%.
With `Cc1ccc(NC(=O)c2c(C)nn(-c3ccccc3)c2C)cc1S(=O)(=O)N1CCOCC1` the inhibition was 70.6%.
In the case of `O=C(Nc1ccc(F)c(S(=O)(=O)N2CCOCC2)c1)c1cnn(-c2ccccc2)c1`, the inhibition was 83.8%.

Target: T2, Bile acid receptor (Homo sapiens)
Assay: Agonist activity at FXR (unknown origin) expressed in HEK293T cells after 16 hrs by beta-lactamase reporter gene assay relative to control
Type: cell-based
Settings: HEK-293T
In the case of `Cc1ccc(-c2nn(CCCCO)cc2C(=O)Nc2ccc(C)c(S(=O)(=O)N3CCOCC3)c2)cc1`, the Activity was “inactive”.
For `COc1cccc(Cn2cc(C(=O)Nc3ccc(C)c(S(=O)(=O)N4CCOCC4)c3)c(-c3ccc(C(F)(F)F)cc3)n2)c1`, the Activity was “inactive”.
In the case of `COCCc1nn(Cc2cccc(OC)c2)cc1C(=O)Nc1ccc(C)c(S(=O)(=O)N2CCOCC2)c1`, the Activity was “inactive”.
In the case of `COCCc1nn(C(C)C)cc1C(=O)Nc1ccc(C)c(S(=O)(=O)N2CCOCC2)c1`, the Activity was “inactive”.

Target: T2, Bile acid receptor (Homo sapiens)
Assay: Agonist activity at human FXR
Settings: not given
In the case of `Cc1ccc(NC(=O)c2cnn(-c3ccccc3)c2C(F)(F)F)cc1S(=O)(=O)N1CCOCC1`, the Activity was “inactive”.
For `Cc1cccc(-n2ncc(C(=O)Nc3cccc(S(=O)(=O)N4CCOCC4)c3)c2C)c1`, the Activity was “inactive”.
With `Cc1ccc(NC(=O)c2c(C)nn(-c3ccccc3)c2C)cc1S(=O)(=O)N1CCOCC1` the Activity was “inactive”.
For `O=C(Nc1ccc(F)c(S(=O)(=O)N2CCOCC2)c1)c1cnn(-c2ccccc2)c1`, the Activity was “inactive”.

— ChEMBL document CHEMBL3259745, “Identification of trisubstituted-pyrazol carboxamide analogs as novel and potent antagonists of farnesoid X receptor” (Bioorg Med Chem, 2014)
